The values that follow come from ChEMBL document CHEMBL1129950, “Structural requirements for binding of anandamide-type compounds to the brain cannabinoid receptor” (J Med Chem, 1997).

Experiment [1] concerns the target T1, Cannabinoid receptor 1 (Homo sapiens, UniProt P21554). The experiment can be described thus: Binding affinity against the cannabinoid receptor. The essentials:
(§1)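 Whole rat brain synaptosomal membranes (2.4-3.8 µg protein) were competed against 38-48 fmol [3H]HU-243. Drug was serially diluted in 5 mg/mL fatty-acid-free BSA. Final 1 mL held 45 mM Tris-HCl, 2.7 mM MgCl2, 0.9 mM EDTA and 0.58 mg BSA. Incubation was 30 °C, 90 min. Bound ligand was separated by centrifugation, and pellet tips were scintillation-counted. Ki came from displacement.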

Experiment [2] deals with Cannabinoid receptor 1 (Rattus norvegicus, UniProt P20272). In words: In vitro binding affinity was determined against rat brain Cannabinoid receptor 1. In short, it runs like this:
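Drug was serially diluted in 5 mg/mL fatty-acid-free BSA. Final 1 mL held 45 mM Tris-HCl, 2.7 mM MgCl2, 0.9 mM EDTA and 0.58 mg BSA. Incubation was 30 °C, 90 min. Bound ligand was separated by centrifugation, and pellet tips were scintillation-counted. Ki came from displacement.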

Experiment [3] deals with T1, Cannabinoid receptor 1. The experiment can be described thus: Binding affinity against the Cannabinoid receptor 1 in the presence of PMSF (experiment 2).
Experiment [4] addresses T1, Cannabinoid receptor 1. The experiment can be described thus: Binding affinity against the cannabinoid receptor (expt 1). In short, it runs like this:
as §1

The target in experiment [5] is T1, Cannabinoid receptor 1. In words: Binding affinity against the cannabinoid receptor in the presence of PMSF (expt 1).
In experiment [6] the target is T1, Cannabinoid receptor 1. The experiment can be described thus: Binding affinity against the cannabinoid receptor in the presence of PMSF (expt 3).
Experiment [7] concerns the target T1, Cannabinoid receptor 1. In words: Binding affinity against the cannabinoid receptor in the presence of PMSF.
Experiment [8] deals with T1, Cannabinoid receptor 1. The experiment can be described thus: Binding affinity against the cannabinoid receptor in the presence of PMSF (experiment 2).
The target of experiment [9] is T1, Cannabinoid receptor 1. In words: Binding affinity against the cloned human Cannabinoid receptor 1.
Experiment [10] has as its target T1, Cannabinoid receptor 1. The experiment can be described thus: Binding affinity against the cloned human Cannabinoid receptor 1; no activity.

T1 sequence (P21554 whole entry): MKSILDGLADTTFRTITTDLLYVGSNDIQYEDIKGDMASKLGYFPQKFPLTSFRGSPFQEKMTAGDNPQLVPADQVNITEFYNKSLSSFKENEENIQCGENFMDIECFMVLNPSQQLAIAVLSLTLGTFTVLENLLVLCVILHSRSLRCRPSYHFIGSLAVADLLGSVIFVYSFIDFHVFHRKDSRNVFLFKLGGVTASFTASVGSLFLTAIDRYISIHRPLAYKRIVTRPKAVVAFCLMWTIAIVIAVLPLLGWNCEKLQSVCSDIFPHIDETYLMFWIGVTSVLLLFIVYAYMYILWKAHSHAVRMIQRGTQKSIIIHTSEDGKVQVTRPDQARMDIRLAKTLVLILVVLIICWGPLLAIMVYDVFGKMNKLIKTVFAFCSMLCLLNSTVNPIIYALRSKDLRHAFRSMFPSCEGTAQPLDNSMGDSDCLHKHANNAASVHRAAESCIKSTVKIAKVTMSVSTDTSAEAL
Sequence of Cannabinoid receptor 1 (Rattus norvegicus, UniProt P20272) (P20272 whole entry): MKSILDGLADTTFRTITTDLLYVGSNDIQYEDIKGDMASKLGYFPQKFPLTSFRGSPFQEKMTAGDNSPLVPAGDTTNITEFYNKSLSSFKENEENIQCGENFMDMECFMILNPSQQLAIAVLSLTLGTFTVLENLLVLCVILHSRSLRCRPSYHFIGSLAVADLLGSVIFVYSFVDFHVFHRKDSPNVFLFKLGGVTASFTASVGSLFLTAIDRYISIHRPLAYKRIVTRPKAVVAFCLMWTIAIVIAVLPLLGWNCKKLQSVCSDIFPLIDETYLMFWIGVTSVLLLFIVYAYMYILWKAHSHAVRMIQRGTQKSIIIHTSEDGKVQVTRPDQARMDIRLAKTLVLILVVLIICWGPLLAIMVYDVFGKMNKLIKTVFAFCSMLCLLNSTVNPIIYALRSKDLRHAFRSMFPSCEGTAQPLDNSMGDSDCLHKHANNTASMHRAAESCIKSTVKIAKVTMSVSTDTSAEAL

On to `CCCCC/C=C\C/C=C\C/C=C\CCCCCCC(=O)NCCO`, for which, on Cannabinoid receptor 1 [1], the Ki came out at 598 nM.
As for `CCCCC/C=C\C/C=C\CCCCCCCCCC(=O)NCCO`, the Ki on Cannabinoid receptor 1 [2] (read-out: Ki) is 1500 nM.
As to `CCCCC/C=C\C/C=C\C/C=C\C/C=C\CCCC(=O)N(C)CCO`, the Ki on Cannabinoid receptor 1 [3] is 4980 nM; at Cannabinoid receptor 1 [2] (read-out: Ki) it was above 10000 nM; on Cannabinoid receptor 1 [4] it was 5240 nM.
Turning to `CCCCC/C=C\C/C=C\C/C=C\C/C=C\CCCC(=O)NC(C)(C)C`, the inhibitory constant (Ki) at Cannabinoid receptor 1 [2] (read-out: Ki) came out at 139 nM.
`CCCCC/C=C\C/C=C\C/C=C\C/C=C\CCCC(=O)N[C@@H](C)CC`: on Cannabinoid receptor 1 [2] (read-out: Ki), the inhibition constant (Ki) came to 377 nM.
For the molecule `CCCCC/C=C\C/C=C\C/C=C\C/C=C\CCCC(=O)NCCCC`, the Ki on Cannabinoid receptor 1 [2] (read-out: Ki) amounted to 236 nM; at Cannabinoid receptor 1 [1], 30 nM.
On to `CCCCC/C=C\C/C=C\C/C=C\C/C=C\CCCC(=O)N(C)C`, for which the Ki at Cannabinoid receptor 1 [2] (read-out: Ki) is above 1000 nM.
On the same count and under the same terms, in the case of `CCCCC/C=C\C/C=C\C/C=C\C/C=C\CCCC(=O)NC` it was 60 nM.
On the same count and under the same terms, in the case of `CCCCC/C=C\C/C=C\C/C=C\C/C=C\CCCC(=O)N(CC)CC` it was above 1000 nM.
On the same count and under the same terms, in the case of `CC/C=C/C/C=C\C/C=C\C/C=C\CCCCC(=O)NCCO` it was above 1000 nM; in that of `CCCCC/C=C\C/C=C\C/C=C\C/C=C\CCCC(=O)N(CCC)CCO`, above 10000 nM.
In the case of `CCCCC/C=C\C/C=C\C/C=C\C/C=C\CCC(C)C(=O)NCCO` (configuration not stated), the Ki at Cannabinoid receptor 1 [5] and at Cannabinoid receptor 1 [6] was 53 nM each time.
Regarding `CCCCC/C=C\C/C=C\C/C=C\C/C=C\CCCC(=O)NCCC(C)C`, the Ki was found to be 575 nM at Cannabinoid receptor 1 [2] (read-out: Ki) and 1860 nM on Cannabinoid receptor 1 [7].
As for `CCCCC/C=C\C/C=C\C/C=C\C/C=C\CCC(C)C(=O)NCCC` (configuration not stated), the Ki on Cannabinoid receptor 1 [2] (read-out: Ki) turned out to be 7.4 nM.
The same measure, in the same setting: in the case of `CCCCC/C=C\C/C=C\C/C=C\C/C=C\CCCC(=O)NCCN(CC)CC` it was above 1000 nM; in that of `CCCCC/C=C\C/C=C\C/C=C\C/C=C\CCCC(=O)NCCOP(=O)(O)O`, 191 nM; in that of `CCCCC/C=C\C/C=C\C/C=C\C/C=C\CCCC(=O)NC(C)(C)CC`, 447 nM.
Take `CC/C=C/C/C=C\C/C=C\CCCCCCCCCC(=O)NCCO`: the Ki at Cannabinoid receptor 1 [2] (read-out: Ki) is above 10000 nM.
As to `CC/C=C/C/C=C\C/C=C\CCCCCCCC(=O)NCCO`, the Ki entry at Cannabinoid receptor 1 [2] is reported as “Not Active”.
As for `CCCCC/C=C\C/C=C\C/C=C\C/C=C\CCC(C)(C)C(=O)NCCC`, the Ki on Cannabinoid receptor 1 [2] (read-out: Ki) was 6.9 nM.
For `CCCCCC#CCC#CCC#CCC#CCCCC(=O)NCCO`, at Cannabinoid receptor 1 [2], the Ki result is recorded as “Not Active”.
In the case of `CCCCCCCC/C=C\CCCCCCCCCC(=O)NCCO`, the figures for the Ki on Cannabinoid receptor 1 [2] (read-out: Ki) and at Cannabinoid receptor 1 [8] were above 1000 nM and above 10000 nM, respectively.
With `CCCCC/C=C\C/C=C\C/C=C\C/C=C\CCCC(=O)NC(CO)C(=O)O` (configuration not stated), the inhibitory constant (Ki) on Cannabinoid receptor 1 [2] (read-out: Ki) was above 10000 nM.
Same read-out and setting: in the case of `CCCCC/C=C\C/C=C\C/C=C\C/C=C\CCC(C)C(=O)NC(C)C` (configuration not stated) it was 8.4 nM.
At Cannabinoid receptor 1 [9], `CC/C=C/C/C=C\C/C=C\C/C=C\C/C=C\C/C=C/CCC(=O)NCCO` had a Ki of 12200 nM.
For the molecule `CC/C=C/C/C=C\C/C=C\C/C=C\C/C=C/CCCC(=O)NCCO`, the results for the Ki on Cannabinoid receptor 1 [2] (read-out: Ki) and at Cannabinoid receptor 1 [8] were 162 nM and 1470 nM, respectively.
As to `CCCCC/C=C\C/C=C\C/C=C\C/C=C\CCCC(=O)N(CC)CCO`, the Ki on Cannabinoid receptor 1 [2] (read-out: Ki) is above 10000 nM.
On the same count and under the same terms, in the case of `CCCCC/C=C\C/C=C\C/C=C\C/C=C\CCCC(=O)NC(C)(C)CO` it was 162 nM; in that of `CCCCC/C=C\C/C=C\C/C=C\C/C=C\CCCC(=O)NC(C)C`, 13.6 nM; in that of `CCCCC/C=C\C/C=C\C/C=C\C/C=C\CCC(C)(C)C(=O)N[C@H](C)CO`, 31.1 nM.
The same measure, in the same setting: in the case of `CCCCC/C=C\C/C=C\C/C=C\C/C=C\CCC(C)(C)C(=O)NC[C@H](C)O` it was 46.6 nM.
On the same count and under the same terms, in the case of `CCCCC/C=C\C/C=C\C/C=C\C/C=C\CCC(C)(C)C(=O)N[C@@H](C)CO` it was 191 nM; in that of `CCCCC/C=C\C/C=C\C/C=C\C/C=C\CCCC(=O)NO`, above 1000 nM.
`CCCCC/C=C\C/C=C\C/C=C\C/C=C\CCCC(=O)NCCCO`: the Ki was found to be 13 nM at Cannabinoid receptor 1 [1], 189 nM at Cannabinoid receptor 1 [7] and 364 nM at Cannabinoid receptor 1 [9].
As to `CCCCC/C=C\C/C=C\C/C=C\C/C=C\CCCC(=O)NCCCCC`, the Ki at Cannabinoid receptor 1 [2] (read-out: Ki) was above 1000 nM.
The same measure, in the same setting: in the case of `CCCCC/C=C\C/C=C\C/C=C\C/C=C\CCCC(=O)N[C@H](C)CC` it was 240 nM.
In the case of `CCCCC/C=C\C/C=C\C/C=C\C/C=C\CCCC(=O)NC(C)C(O)c1ccccc1` (configuration not stated), the inhibitory constant (Ki) at Cannabinoid receptor 1 [2] (read-out: Ki) was above 1000 nM.
Take `CCCCC/C=C\C/C=C\C/C=C\C/C=C\CCC(C)(C)C(=O)NCCO`: the inhibitory constant (Ki) amounted to 25.5 nM at Cannabinoid receptor 1 [2] (read-out: Ki), 41 nM at Cannabinoid receptor 1 [1], 47 nM at Cannabinoid receptor 1 [5] and 47 nM on Cannabinoid receptor 1 [8].
`CCCCC/C=C\C/C=C\C/C=C\C/C=C\CCC(C)(C)C(=O)NC(C)C`: the inhibition constant Ki on Cannabinoid receptor 1 [2] (read-out: Ki) was found to be 7.2 nM.
Regarding `CCCCC/C=C\C/C=C\C/C=C\C/C=C\CCCC(=O)NCCC`, the inhibition constant (Ki) at Cannabinoid receptor 1 [2] (read-out: Ki) turned out to be 11.7 nM; on Cannabinoid receptor 1 [1], 7.3 nM.
As for `CCCCC/C=C\C/C=C\C/C=C\C/C=C\CCCC(=O)NCCOC`, the results for the Ki on Cannabinoid receptor 1 [2] (read-out: Ki), at Cannabinoid receptor 1 [1] and at Cannabinoid receptor 1 [7] were 85.2 nM, 650 nM and 1820 nM, respectively.
On Cannabinoid receptor 1 [9], `CCCCC/C=C\C/C=C\CCCCCCCC(=O)NCCO` (stereo in doubt; 37) [LINOLEOYLETHANOLAMIDE] had a Ki above 41400 nM.
Consider `CCCCC/C=C\C/C=C\C/C=C\C/C=C\CCCC(N)=O` [ARACHIDONAMIDE], for which the inhibition constant Ki was above 1000 nM on Cannabinoid receptor 1 [2] (read-out: Ki) and 9600 nM on Cannabinoid receptor 1 [9].
`CCCCC/C=C\C/C=C\C/C=C\C/C=C\CCCC(=O)NCC(=O)O` [ARACHIDONOYL GLYCINE]: at Cannabinoid receptor 1 [2] (read-out: Ki), the inhibition constant (Ki) was above 10000 nM.
For the molecule `CCCCCCCCCCCCCCCC(=O)NCCO` [PALMIDROL], the Ki entry on Cannabinoid receptor 1 [10] and on Cannabinoid receptor 1 [2] was “Not Active” each time.
